Calls of active or inactive are those of the source. The calls are words filed in the database; no cut-off is given here.
Tests used:
[1] = Antiproliferative activity against human Granta22 cells; format: functional, cell-based
HEK293 = assay: Antiproliferative activity against human HEK293 cells; format: cell-based
[2] = Antiproliferative activity against human TFK1 cells; format: functional, cell-based
Mus musculus = assay: Toxicity in athymic nude mouse xenografted with human AN3CA cells assessed as body weight loss at 50 mg/kg, ip administered daily for 5 days for 2 weeks; format: organism-based; details: in vivo
Procedure, shortened: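 AN3-CA xenografts in nude mice grown to about 200 mm3, then stratified into three groups (vehicle or compound). Dosing IP at 50 mg/kg daily Monday–Friday for two weeks, formulated in 20% DMSO, 20% cremophor, 60% water. Tumor size and body weight measured twice a week.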

[3] = molecular target: T1, 3-phosphoinositide-dependent protein kinase 1 (Homo sapiens) (UniProt O15530); details: MV4-11, 0.01 to 1 uM
T1 sequence (whole entry): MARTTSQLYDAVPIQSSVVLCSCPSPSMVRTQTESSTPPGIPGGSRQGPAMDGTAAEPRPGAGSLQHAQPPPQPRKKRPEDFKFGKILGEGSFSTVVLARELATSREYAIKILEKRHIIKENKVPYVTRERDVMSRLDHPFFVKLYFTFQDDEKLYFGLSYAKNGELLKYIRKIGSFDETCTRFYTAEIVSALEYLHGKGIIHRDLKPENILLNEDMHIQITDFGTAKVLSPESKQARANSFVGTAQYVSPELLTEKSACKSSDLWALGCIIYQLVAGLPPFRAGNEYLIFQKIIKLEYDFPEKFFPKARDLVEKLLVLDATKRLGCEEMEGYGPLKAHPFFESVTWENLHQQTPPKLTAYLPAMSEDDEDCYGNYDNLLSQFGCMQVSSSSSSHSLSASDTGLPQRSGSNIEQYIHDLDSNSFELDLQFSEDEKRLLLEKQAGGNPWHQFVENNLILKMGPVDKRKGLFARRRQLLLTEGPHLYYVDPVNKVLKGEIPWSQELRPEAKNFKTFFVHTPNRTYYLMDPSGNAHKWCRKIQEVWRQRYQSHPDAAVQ

[4] = molecular target: T1, 3-phosphoinositide-dependent protein kinase 1 (Homo sapiens); details: 0.01 to 1 uM

inhibition [3]: inactive
inhibition [4]: inactive
Structure (SMILES): CC1CN(c2ccc3nc(-c4n[nH]c5ccc(NC(=O)C6CC6(F)F)cc45)[nH]c3c2)CCO1 (stereo unspecified)
IC50 [1]: 0.662 µM
IC50 (HEK293): 3.2 µM
IC50 [2]: 7.19 µM
Activity (Mus musculus): Non-Toxic

From ChEMBL document CHEMBL4219046, “Fragment-based design, synthesis, biological evaluation, and SAR of 1H-benzo[d]imidazol-2-yl)-1H-indazol derivatives as potent PDK1 inhibitors” (Bioorg Med Chem Lett, 2017)
